ADAM10 inh – inhibits human ADAM10; O14672; recombinant ADAM10, EDANS/DABCYL FRET peptide cleavage, 3 h; inhibition, % at 7 µM; hit rate 0.62% among 370,000;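 active = inhibition above a per-campaign cutoff equal to the mean of compounds falling between control-based bounds plus 3 SD, cut at about 20% in these data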;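 also: 0% = DMSO wells while the 100% control is not disclosed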
DDE Tn6 FP inh – DD(E)-Tn6 binding inhibition, primary FP screen. P02675. Fibrin DD(E) TRITC-Tn6 fluorescence polarization displacement. inhibition, % at 8.3 µM. hit rate 0.21% among 370,000. AID 720509;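 active = inhibition above a per-campaign cutoff: mean of compounds within control limits plus 3 SD, cut at about 15% in these data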;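 also: 0% = median of all compound wells on the plate and 100% = blocking peptide control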
Target sequence (P02675 whole entry, looked up): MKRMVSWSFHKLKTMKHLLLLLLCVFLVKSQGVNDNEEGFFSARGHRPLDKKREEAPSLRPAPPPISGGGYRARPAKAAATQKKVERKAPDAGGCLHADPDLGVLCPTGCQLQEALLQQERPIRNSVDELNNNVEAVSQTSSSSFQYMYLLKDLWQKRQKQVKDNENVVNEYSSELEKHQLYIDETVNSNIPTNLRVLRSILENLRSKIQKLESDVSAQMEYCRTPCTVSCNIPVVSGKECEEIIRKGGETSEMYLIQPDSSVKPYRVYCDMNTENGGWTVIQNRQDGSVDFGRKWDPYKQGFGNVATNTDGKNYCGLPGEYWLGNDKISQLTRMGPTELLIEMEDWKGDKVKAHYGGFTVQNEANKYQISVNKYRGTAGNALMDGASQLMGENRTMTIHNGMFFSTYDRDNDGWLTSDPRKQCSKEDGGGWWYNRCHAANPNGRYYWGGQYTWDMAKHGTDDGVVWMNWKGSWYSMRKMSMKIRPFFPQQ
Tn7 DDE FP – DD(E)-Tn7 binding inhibition, primary FP screen; P02675; FP displacement of FITC-Tn7 peptide from fibrin DD(E); 0% = median of compound wells per plate; inhibition, % at 8.3 µM; hit rate 0.13% among 370,000;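 active = inhibition above the mean of compounds falling within the control limits plus 3 SD of them, cut at about 14% in these data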;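 also: 0% = plate median of compound wells and 100% = 10 µM Aha-Tn7 peptide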
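Also added: labelled Tn7 tracer, 0.1 µM; Assay system: human fibrin DD(E) protein; Amount: 2 µM fibrin DD(E); Schedule: 10 min compound pre-incubation, 3 h probe incubation at room temperature; Repeats: one replicate per compound; Read-out basis: percent inhibition; Measured by: fluorescence polarization of the labelled Tn7 tracer.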
PLC-beta3 inh – PLC-beta3 (human) inhibition, primary screen | Q01970 | Purified PLC-beta3, fluorogenic substrate, fluorescence | inhibition, % at 12.2 µM | hit rate 0.18% among 370,000 | AID 720704; in the data active = inhibition above about 11%;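 also: 0% = median of compound wells on plate and 100% = full blocker control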
PLC-gamma1 inh – inhibitors of human phospholipase C gamma1; purified PLC-gamma1, fluorogenic substrate, fluorescence; inhibition, % at 12.2 µM; AID 720700; P19174; hit rate 0.84% among 370,000; in the data active = inhibition above about 9.5%
ADAM17 inh – inhibits human ADAM17; P78536; recombinant ADAM17, EDANS/DABCYL FRET peptide cleavage; inhibition, % at 6.95 µM; hit rate 0.83% among 370,000; AID 720648;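 active = inhibition above the mean of compounds lying between control limits plus 3 SD, set per campaign, cut at about 8.5% in these data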;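 also: 0% = DMSO-only wells as the low control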
ADAM10 confirm – confirmation of inhibitors of human ADAM10; shares compounds with ADAM10 inh; ADAM10 QFRET peptide cleavage, EDANS fluorescence; inhibition, % at 6.95 µM; hit rate 1% among 2,100; AID 743208;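 active = inhibition above about 20% chosen separately for each screening run, limit read from the data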;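 also: 0% = DMSO wells and 100% = marimastat wells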
ADAM17 counter – ADAM17 inhibition, counter-screen for ADAM10 exosite hits; hit rate 0.5% among 2,100; AID 743214; ADAM17 QFRET peptide cleavage, EDANS fluorescence; shares compounds with ADAM10 inh; inhibition, % at 6.95 µM;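 active = mean triplicate inhibition above the solvent-only control wells' mean plus 3 SD, cut at about 12% in these data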;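 also: 0% = DMSO wells and 100% = marimastat wells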
The depositor's hits bear a star; . = no result shown. In the library only some 2.3% were active in any assay of this set; here they are far more common.

SMILES	ADAM10 inh	DDE Tn6 FP inh	Tn7 DDE FP	PLC-beta3 inh	PLC-gamma1 inh	ADAM17 inh	ADAM10 confirm	ADAM17 counter
Cc1ccc(NC(=O)c2cc(NC(=O)c3ccccc3C(=O)O)ccc2N2CCCCC2)cc1	-5	-5	-2	-182	-164	-1	.	.
CCSc1ccc([C@@H]2[C@@H]3C(=O)N(CC)C(=O)[C@@H]3[C@]3(C(=O)OC)CCCCN23)cc1	-7	-2	4	-2	1	0	.	.
Cc1ccc(N=C(NOCc2ccc(Cl)cc2Cl)c2nonc2N)c(C)c1	21*	2	-5	-1	-27	5	7	2
Cc1onc(-c2ccccc2Cl)c1C(=O)N1CCOC12CCN(c1cccc(F)n1)CC2	-2	4	0	4	0	1	.	.
CC(C)(C)OC(=O)NCc1ccc(CNC(=O)c2nc[nH]c2C(=O)NCc2ccccc2)cc1	21*	0	-4	3	3	8	3	0
O/N=C(/c1ccc(F)cc1)C1CC1c1c(F)cccc1Cl (centres undefined)	26*	-5	-1	-1	2	4	3	1
N#Cc1c(N)[nH]c(=S)c(C#N)c1-c1ccccc1	-56	1	-1	-24	-12	-12	.	.
Nc1cc([N+](=O)[O-])cc2oc(-c3ccccc3)cc12	25*	-7	4	-15	-12	5	2	2
C#CC1(O)CCCC2C3CCC4CC(OC(C)=O)CCC4(C)C3C(=O)CC21C (centres undefined)	24*	2	-2	2	2	2	2	0
Cc1ccc(/C=N/NC(=O)CSc2nnc(-c3ccccc3)n2-c2ccc(Cl)cc2)o1	27*	-8	1	9	5	8	2	1
CCCCOc1ccccc1C(=O)NNC(=S)NC(=O)c1ccccc1[N+](=O)[O-]	27*	-11	3	-3	6	8	7	2
OCCOCCn1c(C(CO)Nc2nc(-c3cccc(Br)c3)cs2)nc2ccccc21 (centres undefined)	2	-4	3	1	2	3	.	.
Cc1cc(Cl)ccc1NC(=O)CN1CCC(C(O)(c2ccccc2)c2ccccc2)CC1	26*	1	3	4	6	8.7*	2	2
Cc1ccc(S(=O)(=O)N2CCN(c3ncnc4scc(-c5ccccc5)c34)CC2)cc1	-10	-1	3	-8	2	-1	.	.
CC(=O)NC(C)C(=O)N1CCCC1C(=O)N1CCCC1C(=O)NC(C)C(=O)NC1C(=O)NC(CC(C)C)C(=O)NC2CCCCNC(=O)CCC(C(=O)NC(Cc3ccc(O)cc3)C(=O)O)NC(=O)C3CCC(=O)OCC(NC(=O)C4CCCN4C(=O)C(Cc4c[nH]c5ccccc45)NC2=O)C(=O)NC(CC(=O)OC1C)C(=O)NC(Cc1c[nH]c2ccccc12)C(=O)N3 (centres undefined)	-2	-2	-4	2	6	-5	.	.
CCCCCCCCN1C(=O)[C@@H](CC(=O)NCc2ccccc2)C[C@@]2(C(=O)OC)C1=C[C@H](COCc1ccccc1)O[C@@H]2C	2	5	-3	-2	-1	1	.	.
COc1cc(OC)c(N(C)S(=O)(=O)c2cccc(C(=O)OCC(=O)c3c[nH]c4ccccc34)c2)cc1Cl	32*	2	-2	1	4	-1	14	5
CC(C)NC(=O)c1c(CSc2ccccc2)noc1C(=O)NCc1ccccc1	81*	4	0	-3	-5	4	1	1
COc1ccc(C2CC(c3ccccc3)=NN2S(=O)(=O)c2ccc(C)cc2)c(OC)c1 (centres undefined)	23*	-5	-3	-2	2	7	7	2
COc1ccc(C(=O)/C=C/c2ccccc2C(F)(F)F)cc1	20*	-8	2	0	6	6	2	0
COc1ccc(-c2ccc(-c3noc(-c4cccc(OC)c4)n3)c(OC)n2)cc1	39*	-3	0	-6	2	-4	73*	42*
COc1ccc(CCNC(=O)Cn2ncc3c2-c2cc(C)ccc2OC3)cc1	1	2	-3	3	1	-1	.	.
Cc1ccccc1Cn1cc(S(=O)(=O)CC(=O)Nc2nccs2)c2ccccc21	23*	-5	1	-6	-6	2	4	0
Cc1cccc(NC(=O)c2nc[nH]c2C(=O)N[C@H](C)c2ccccc2)c1	23*	-11	1	3	2	7	6	2
CN(Cc1ccccc1)S(=O)(=O)c1cccc(C(=O)OCc2ccc(Oc3ccccc3)cc2)c1	-4	-5	7	0	2	-2	.	.
SMILES	ADAM10 inh	DDE Tn6 FP inh	Tn7 DDE FP	PLC-beta3 inh	PLC-gamma1 inh	ADAM17 inh	ADAM10 confirm	ADAM17 counter
CC(C)(C)c1nn(-c2ccccc2)c2[nH]c(=O)c(C=O)cc12	78*	0	-2	-94	-65	-2	5	2
COc1ccc(CN(C(=O)c2ccc(C)cc2)c2cccc(N)c2)cc1	0	-1	0	-1	-2	-1	.	.
CCCCN(C(=O)c1ccccc1Br)C(c1ccc(OC)cc1)c1nc2ccccc2[nH]1 (centres undefined)	21*	5	0	-1	1	7	3	1
Cc1ccccc1Nc1nc(N)nc(COC(=O)c2cccc(S(=O)(=O)NCc3ccccc3)c2)n1	23*	-4	-7	-1	6	4	2	0
CCOc1ccc(-n2c(SC/C=C/c3ccccc3)nnc2-c2ccco2)cc1	15	-8	5	-3	3	7	.	.
O=C(NCCc1nc2ccccc2n1C/C=C/c1ccccc1)C1CCCCC1	12	-1	-1	7	9	0	.	.
Cc1ccc(NC(=O)C2CCN(c3ncnc4sc(C)c(C)c34)CC2)cc1S(=O)(=O)N(C)C	22*	-5	0	-11	-8	5	7	2
COc1ccccc1CCC(=O)Nc1cccc(S(=O)(=O)N2CCOCC2)c1	1	-1	4	-9	4	-2	.	.
Cc1cccc(NC(=O)c2cc3n(n2)C(C(F)(F)F)CC(c2ccc4c(c2)OCO4)N3)c1 (centres undefined)	22*	-3	11	-5	-2	5	2	-1
CCOc1ccc(-c2nc(CSCC(=O)NC3CCC3)c(C)o2)cc1	-9	5	0	-3	-2	-4	.	.
O=Cc1ccc(/C=C2\c3ccccc3C(=O)N2c2ccccc2)o1	-78	-6	-6	-149	-106	-14	.	.
CC/C=C\[C@H](O)[C@H](O)C1=C(C)C(=O)[C@]2(O1)C(=O)N[C@@](OC)(C(=O)c1ccccc1)C2O (some centres undefined)	63*	2	2	-16	-12	-7	7	3
CCCCCOC(=O)C(C)c1c(C)[nH]c(=S)[nH]c1=O (centres undefined)	-6	-4	-6	2	1	-2	.	.
CC1(C)Cc2c(sc(/N=C/N3CCCCCC3)c2C#N)C(C)(C)N1	-2	-2	-3	3	1	0	.	.
